In ChEMBL document CHEMBL2390837, “Synthesis, cytotoxic activity and DNA-interaction studies of novel anthraquinone-thiosemicarbazones with tautomerizable methylene group” (Eur J Med Chem, 2013):
Active and inactive are the calls of the source. The calls are words filed in the database; no cut-off is given here.

Key:
DNA [1] = assay: Binding affinity to calf thymus DNA after 1.5 hrs by spectroscopic titration; format: nucleic-acid assay; details: Bos taurus
How it was run: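 Absorbance titration in 40 mM bicarbonate buffer pH 8.4. Compound held fixed at 40 μM, CT-DNA varied at (0.2–1.6) × 10⁻⁴ M. Mixtures incubated 1.5 h at 37 °C, then UV–Vis spectra recorded from 200 to 800 nm. K_B taken from a plot of [DNA]/(εA − εF) versus [DNA].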

Escherichia coli = assay: Induction of Escherichia coli XL1 blue pUC18 DNA cleavage assessed as conversion of supercoiled DNA to relaxed circular DNA at 2 mM after 90 mins by agarose gel electrophoresis
How it was run: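 Supercoiled pUC18 (262 ng, from E. coli XL1 blue) incubated with 2 mM compound in 20 μL of 40 mM bicarbonate buffer pH 8.4 at 37 °C for 90 min. Reaction stopped with loading buffer. Analyzed on 1% agarose in TAE pH 8.24 at 80 V and stained with ethidium bromide (0.5 µg/mL).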

DNA [2] = assay: Binding affinity to calf thymus DNA at 20 to 80 uM after 1.5 hrs by UV-vis spectrophotometric analysis; format: nucleic-acid assay; details: Bos taurus
How it was run: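 UV–Vis spectra (200–800 nm, 1 cm cells) of compound at 20, 40, 60 or 80 μM, with or without 0.12 mM CT-DNA. CT-DNA was dissolved in 10 mM Tris-HCl pH 7.9. Mixtures were in 40 mM bicarbonate buffer pH 8.4, incubated 1.5 h at 37 °C with occasional vortexing.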

[3] = test system: Radical scavenging activity; assay: Antioxidant activity assessed as DPPH radical scavenging activity after 30 mins by spectrophotometric analysis; format: functional
How it was run: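 Test solutions at 8–1000 μM in methanol mixed 1:1 by volume with 200 μM DPPH in methanol, kept 30 min in the dark at room temperature. Absorbance read at 517 nm against blanks without DPPH. Percent scavenging = (A_DPPH − A_sample)/A_DPPH × 100. IC50 (concentration halving DPPH absorbance) read from a plot of % versus concentration. Ascorbic acid and BHT used as standards.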

HeLa [4] = assay: Induction of apoptosis in human HeLa cells at IC90 after 24 hrs by propidium iodide staining-based FACS flow cytometric analysis in presence of caspase-9 inhibitor Z-LEHD-FMK; format: functional, cell-based
HeLa [5] = assay: Induction of apoptosis in human HeLa cells at IC90 after 24 hrs by propidium iodide staining-based FACS flow cytometric analysis in presence of caspase-8 inhibitor Z-IETD-FMK; format: functional, cell-based
HeLa [6] = assay: Induction of apoptosis in human HeLa cells at IC90 after 24 hrs by propidium iodide staining-based FACS flow cytometric analysis in presence of caspase-3 inhibitor Z-DEVD-FMK; format: functional, cell-based
HeLa [7] = assay: Cell cycle arrest in human HeLa cells assessed as accumulation at G2/M phase at 2 times IC50 after 24 hrs by propidium iodide staining-based FACS flow cytometric analysis (reference value: 21.66%); format: functional
HeLa [8] = assay: Cell cycle arrest in human HeLa cells assessed as accumulation at S phase at 2 times IC50 after 24 hrs by propidium iodide staining-based FACS flow cytometric analysis (reference value: 16.22%); format: functional
HeLa [9] = assay: Cell cycle arrest in human HeLa cells assessed as accumulation at G1 phase at 2 times IC50 after 24 hrs by propidium iodide staining-based FACS flow cytometric analysis (reference value: 51.97%); format: functional
HeLa [10] = assay: Cell cycle arrest in human HeLa cells assessed as accumulation at subG1 phase at 2 times IC50 after 24 hrs by propidium iodide staining-based FACS flow cytometric analysis (reference value: 9.10%); format: functional
HeLa [11] = assay: Cell cycle arrest in human HeLa cells assessed as accumulation at G2/M phase at IC50 after 24 hrs by propidium iodide staining-based FACS flow cytometric analysis (reference value: 21.66%); format: functional
HeLa [12] = assay: Cell cycle arrest in human HeLa cells assessed as accumulation at S phase at IC50 after 24 hrs by propidium iodide staining-based FACS flow cytometric analysis (reference value: 16.22%); format: functional
HeLa [13] = assay: Cell cycle arrest in human HeLa cells assessed as accumulation at G1 phase at IC50 after 24 hrs by propidium iodide staining-based FACS flow cytometric analysis (reference value: 51.97%); format: functional
HeLa [14] = assay: Cell cycle arrest in human HeLa cells assessed as accumulation at subG1 phase at IC50 after 24 hrs by propidium iodide staining-based FACS flow cytometric analysis (reference value: 9.10%); format: functional
MRC5 = assay: Cytotoxicity against human MRC5 cells after 72 hrs by MTT assay; format: cell-based; details: MRC5, 72 h
How it was run: (§1)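 Cells seeded in 96-well plates: HeLa 2000, MDA-MB-361 7000, MDA-MB-453 3000, K562, A549 and MRC-5 5000 per well. Compounds added at 5–100 μM (final), DMSO ≤0.5%, in RPMI-1640 with 10% FBS. Added after 24 h, except K562 at 2 h after seeding. Exposure 72 h, then MTT 4 h at 37 °C, SDS solubilization, A570 read. IC50 is the mean ± SD of three independent experiments.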

A549 = assay: Cytotoxicity against human A549 cells after 72 hrs by MTT assay; format: functional, cell-based; details: A549, 72 h; how it was run: as §1
K562 = assay: Cytotoxicity against human K562 cells after 72 hrs by MTT assay; format: functional, cell-based; details: K562, 72 h; how it was run: as §1
MDA-MB-361 = assay: Cytotoxicity against human MDA-MB-361 cells after 72 hrs by MTT assay; format: functional, cell-based; details: MDA-MB-361, 72 h; how it was run: as §1
MDA-MB-453 = assay: Cytotoxicity against human MDA-MB-453 cells after 72 hrs by MTT assay; format: functional, cell-based; details: MDA-MB-453, 72 h; how it was run: as §1
HeLa [15] = assay: Cytotoxicity against human HeLa cells after 72 hrs by MTT assay; format: functional, cell-based; how it was run: as §1

Structure (SMILES)	Activity (Escherichia coli)	Activity (DNA [2])	IC50 [3]	Activity (HeLa [4])	Activity (HeLa [5])	Activity (HeLa [6])	Activity (HeLa [7])	Activity (HeLa [8])	Activity (HeLa [9])	Activity (HeLa [10])	Activity (HeLa [11])	Activity (HeLa [12])	Activity (HeLa [13])	Activity (HeLa [14])	IC50 (MRC5)	IC50 (A549)	IC50 (K562)	IC50 (MDA-MB-361)	IC50 (MDA-MB-453)	IC50 (HeLa [15])	further results
CC[n+]1c(-c2ccccc2)c2cc(N)ccc2c2ccc(N)cc21																					Kb (DNA [1]): 7 ×10⁷ /M
CCOC(=O)/C(CC(=O)c1cccc2c1C(=O)c1ccccc1C2=O)=N\NC(=S)Nc1ccc(C)cc1	inactive	Active	41 µM	Active	Active	Active	Active	Active	Active	Active	Active	Active	Active	Active	30.3 µM	22.5 µM	3.97 µM	32.6 µM	11.3 µM	21 µM	Kb (DNA [1]): 2.91 ×10⁹ /M
CCOC(=O)/C(=C/C(=O)c1cccc2c1C(=O)c1ccccc1C2=O)Nc1ccccc1															100 µM	100 µM	100 µM	100 µM	100 µM	100 µM	
CCOC(=O)/C(CC(=O)c1cccc2c1C(=O)c1ccccc1C2=O)=N\Nc1ccccc1															40 µM	40 µM	40 µM	40 µM	40 µM	40 µM	
Cc1cc(C(C)(C)C)c(O)c(C(C)(C)C)c1 [BUTYLATED HYDROXYTOLUENE]			33.9 µM																		
CCCCNC(=S)N/N=C(/CC(=O)c1cccc2c1C(=O)c1ccccc1C2=O)C(=O)OCC	inactive	Active	25.8 µM	Active	Active	Active	Active	Active	Active	Active	Active	Active	Active	Active	21.1 µM	19.6 µM	3.8 µM	30.8 µM	11.5 µM	10.9 µM	
CCOC(=O)/C(CC(=O)c1cccc2c1C(=O)c1ccccc1C2=O)=N\NC(=S)NC1CCCCC1	inactive	Active	16.4 µM	Active	Active	Active	Active	Active	Active	Active	Active	Active	Active	Active	13.6 µM	13.9 µM	2.35 µM	32.6 µM	4.64 µM	9.15 µM	
O=C1O[C@H]([C@@H](O)CO)C(O)=C1O [ASCORBIC ACID]			15.9 µM																		
CCOC(=O)/C(CC(=O)c1cccc2c1C(=O)c1ccccc1C2=O)=N\NC(=S)NCc1cccnc1	inactive	Active	46.9 µM	Active	Active	Active	Active	Active	Active	Active	Active	Active	Active	Active	13.6 µM	23.4 µM	2.17 µM	50.5 µM	17.7 µM	18.1 µM	
CCOC(=O)/C(CC(=O)c1cccc2c1C(=O)c1ccccc1C2=O)=N/NC(N)=S	inactive	Active	20.5 µM	Active	Active	Active	Active	Active	Active	Active	Active	Active	Active	Active	36.2 µM	29 µM	7.99 µM	30.7 µM	13.6 µM	14.4 µM	Kb (DNA [1]): 0.55 ×10⁹ /M
CCOC(=O)/C(CC(=O)c1cccc2c1C(=O)c1ccccc1C2=O)=N\NC(=S)NCc1ccco1	inactive	Active	35.8 µM	Active	Active	Active	Active	Active	Active	Active	Active	Active	Active	Active	38.6 µM	22.6 µM	2.63 µM	47.8 µM	19.4 µM	19 µM	
